# Shown are actives, neighbours in structure and some others; about 3.5% of the full set was active somewhere.
# Rev-RRE block: inhibitors of HIV-1 Rev-RRE RNA interaction; P05866; Rev peptide-RRE RNA binding, FRET; inhibition, % at 8 µM; 0.79% of 97,000 active; AID 704;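 active = inhibition above the screen-wide mean plus 3 SD, cut at about 35% in these data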;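 note: 0% = median DMSO wells and 100% = median Neomycin B control wells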
#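 Material: labelled RRE RNA duplex and labelled Rev peptide / Buffer or medium: HEPES pH 7.5 salt buffer with EDTA / Compound dosing: single point, 8 µM final nominal compound concentration / Benchmarks: DMSO low control, neomycin B high control / Timing: 5 min preincubation and 15 min binding, 25 °C / Technique: FRET fluorescence readout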
# sEH inh: inhibitors of human soluble epoxide hydrolase; recombinant human sEH enzymatic activity assay; AID 707; 0.34% of 91,000 active; P34913; inhibition, % at 2 µM; in the data active = inhibition above about 80%
# Target sequence (P34913 whole entry, looked up): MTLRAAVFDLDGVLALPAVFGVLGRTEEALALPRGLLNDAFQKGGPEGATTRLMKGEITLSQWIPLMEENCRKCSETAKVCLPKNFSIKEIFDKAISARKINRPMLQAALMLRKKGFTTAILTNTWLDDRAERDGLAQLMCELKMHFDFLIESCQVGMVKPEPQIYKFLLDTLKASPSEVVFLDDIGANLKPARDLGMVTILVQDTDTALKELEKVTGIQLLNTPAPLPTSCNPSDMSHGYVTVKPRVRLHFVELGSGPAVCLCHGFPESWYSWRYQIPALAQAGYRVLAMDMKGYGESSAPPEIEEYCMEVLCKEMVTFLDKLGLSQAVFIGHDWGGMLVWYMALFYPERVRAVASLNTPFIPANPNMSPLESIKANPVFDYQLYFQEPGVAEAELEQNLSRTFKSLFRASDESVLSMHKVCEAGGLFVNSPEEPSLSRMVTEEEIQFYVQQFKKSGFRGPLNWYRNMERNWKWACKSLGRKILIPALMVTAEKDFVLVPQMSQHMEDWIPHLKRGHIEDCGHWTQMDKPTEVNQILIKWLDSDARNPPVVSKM
# sEH activator: increases human soluble epoxide hydrolase activity; activation, % at 2 µM; AID 717; P34913; 0.04% of 91,000 active; purified human sEH enzymatic activity, activator screen; in the data active = activation above about 37%
# ERa SRC1 inh: ER-alpha (human) coactivator binding inhibition; 1.7% of 86,000 active; P03372; TR-FRET ER-alpha LBD / SRC-1 peptide, estradiol-bound; inhibition, % at 25.6 µM; in the data active = inhibition above about 50%;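 note: 0% = receptor plus peptide control and 100% = peptide only without receptor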
# ERa coact pot: ER-alpha (human) coactivator binding potentiation; P03372; TR-FRET ERalpha-LBD/SRC-Cy5 coactivator binding, 2 h; 100 = basal binding, no effect; coactivator binding (% of control), % at 25.6 µM; 1.3% of 86,000 active; in the data active = activity above about 200%;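 note: binding measured in presence of low estradiol as agonist stimulus; 0% = peptide alone without receptor and 100% = receptor with peptide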
# ERb SRC1 inh: ER-beta (human) coactivator binding inhibition; inhibition, % at 25.6 µM; AID 633; 1.3% of 86,000 active; Q92731; TR-FRET ER-beta LBD / SRC1-Cy5 peptide binding; receptor agonist-loaded with 1 µM estradiol;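 active = compounds whose percent inhibition of the receptor-coactivator binding signal exceeds about 50% in the single-dose screen, limit read from the data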;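 note: 0% = receptor plus peptide wells without compound and 100% = peptide-only wells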
# * hit, by the source's call; . = no result shown; [ ] = remark or other dose.
SMILES,Rev-RRE block,sEH inh,sEH activator,ERa SRC1 inh,ERa coact pot,ERb SRC1 inh
CCN(CC)CCOc1nc(C)nc2c1oc1ccccc12,-3,13,-13,-3,113,-3
CCN1C(=O)/C(=C/c2ccc(C)s2)SC1=Nc1ccc(OC)cc1,9,3,-2,.,.,.
Cc1cc(NC(=O)CSc2nc3cc4c(cc3c(=O)n2CCc2ccccc2)OCO4)no1,.,.,.,30,111,20
CCCN1C=CC(=C/C=C(\C#N)C(=O)OCC)C=C1,136*[fluorescence artefact?],9,-6,-16,109,-12
CCc1ccc(C(=O)Cn2ncc(Cl)c(Cl)c2=O)cc1,-1,1,-2,3,58,52*
COc1cccc(-c2cc3nc(-c4ccccc4)cc(N4CCC5(CC4)OCCO5)n3n2)c1,-1,-14,15,21,210*,14
CCCc1cc(=O)oc2cc(OCC(=O)Nc3cc(C)on3)ccc12,2,.,.,12,820*[fluorescence artefact?],-3
Nc1c(C(=O)C2CC2)sc2nc(-c3ccccc3)cc(C(F)(F)F)c12,112*[fluorescence artefact?],3,0,-5,111,0
O=C(CSc1nnnn1-c1ccccc1)Nc1nsc(-c2ccc(Cl)cc2)n1,.,.,.,73*,141,39
O=C(Cn1nc(-c2ccccc2)ccc1=O)NCC1CCCO1 (configuration not stated),9,-6,4,-7,110,-5
Cc1[nH]nc(N2CCCCCC2)c1[N+](=O)[O-],-2,-2,2,-2,111,-11
O=C(CSc1nc2ccccc2c2nc3ccccc3n12)NCc1ccco1,0,-7,6,74*[fluorescence artefact?],92,48
COC(=O)C(C)Sc1nnc(Cc2cc(=O)[nH]c(=O)[nH]2)n1-c1ccc(Cl)cc1 (configuration not stated),9,27,-25,-2,176,0
COc1ccc(CC(=O)OCc2cc3cccc(C)c3[nH]c2=O)cc1,2,7,-10,-2,131,8
O=c1[nH]c(Cn2nnc(-c3ccccc3)n2)nc2scc(-c3ccccc3)c12,8,12,-12,5,120,11
COc1cc2[nH]c(=O)n(CCC(=O)N3CCN(c4cc(Cl)ccc4C)CC3)c(=O)c2cc1OC,-5,-3,2,88*[fluorescence artefact?],40,43
CC(=O)c1ccc(Nc2ncnc3c2oc2ccccc23)cc1,-1,4,-5,45,346*[fluorescence artefact?],46
Cc1ccc(-n2cc(C(C)(C)C)[nH]c2=S)cc1,1,-12,12,-7,85,-7
CC(C)CCN1CC(O)=C(c2nc(-c3ccc(Cl)cc3)cs2)C1=N,11,2,2,24,219*,28
O=C(C1=C(O)C(=O)N(c2ncccn2)C1c1ccc(Cl)c(Cl)c1)c1ccco1 (configuration not stated),51*,.,.,22,24,31
N#C/C(=C/c1ccc(N2CCCCC2)o1)c1cccc(F)c1,99*[fluorescence artefact?],4,-6,9,56,18
N=c1c(S(=O)(=O)c2ccccc2)cc2c(=O)n3ccccc3nc2n1Cc1ccco1,16,-4,5,76*[fluorescence artefact?],49,79*[fluorescence artefact?]
Brc1ccc(-c2nnc(-c3cccnc3)c3conc23)cc1,3,5,-3,69*,82,25
CCOC(=O)C1Cc2ccccc2CN1 (configuration not stated),10,-9,9,-5,102,57*[fluorescence artefact?]
COc1ccc(-c2cc(C#N)nc(N3CCNCC3)n2)cc1,-5,10,-13,33,305*[fluorescence artefact?],36
SMILES,Rev-RRE block,sEH inh,sEH activator,ERa SRC1 inh,ERa coact pot,ERb SRC1 inh
Oc1[nH]c2ccccc2c1C1=NCCCC1,-2,15,-13,82*[fluorescence artefact?],27,92*[fluorescence artefact?]
NS(=O)(=O)c1ccc(CCNC2CC(=O)N(Cc3ccccc3)C2=O)cc1 (configuration not stated),1,-4,9,7,106,1
c1ccc2c(c1)CCCN2Cc1nnnn1CC1CCCO1 (configuration not stated),55*,16,-16,0,129,-2
CC(=O)Nc1sc(NC(=O)c2ccccc2)nc1-c1cccs1,.,.,.,-12,136,4
COc1ccc(C2c3c(oc4ccc(Cl)cc4c3=O)C(=O)N2Cc2ccco2)cc1OC (configuration not stated),.,.,.,8,114,3
O=C(Nc1ccc2snnc2c1)N1CCOCC1,0,7,-6,-34,110,-27
Cn1c(CO)cnc1SCc1ccc([N+](=O)[O-])cc1,1,.,.,.,.,.
Cc1ccc2[nH]c(=O)c(CN(CCc3ccccc3)Cc3nnnn3CC3CCCO3)cc2c1 (configuration not stated),7,-10,8,5,100,-9
COc1cccc(-n2nnc3c(=O)n(Cc4c(F)cccc4Cl)cnc32)c1,2,9,-8,44,127,20
CCc1cc(=O)oc2c(C)c(O)c(CN(C)C)cc12,11,-11,12,7,120,5
O=C(NCc1cccnc1)c1cnc2n(c1=O)CCS2,2,8,-6,-5,109,-6
C(=N\n1cnnc1)/c1cn(-c2cccs2)nc1-c1ccccc1,6,4,-1,-2,105,2
CCCCC1C(=O)N(c2ccccc2)N(c2ccccc2)C1=O,.,.,.,92*,16,83*[fluorescence artefact?]
O=C(NC1CCCCCCC1)C1CCN(S(=O)(=O)N2CCC3(CC2)OCCO3)CC1,3,88*,-88,-1,123,3
COc1cc(C(=O)OCC(=O)NCc2ccco2)cc(OC)c1OC,5,-15,14,-10,82,-5
COc1ccc(-n2c(NC(=O)c3ccco3)c(C#N)c3nc4ccccc4nc32)cc1,37*,-14,12,.,.,.
CC1CN(c2nc3ccccn3c(=O)c2/C=C(\C#N)S(=O)(=O)c2ccccc2)CC(C)O1 (configuration not stated),18,-6,10,-2,108,0
O=C(Nc1nc(-c2cc3ccccc3oc2=O)cs1)c1ccco1,.,.,.,27,280*[fluorescence artefact?],40

# Screening data: PubChem, several laboratories
